Experimental data published in ChEMBL document CHEMBL1649165, “Activity profile in vitro of micafungin against Spanish clinical isolates of common and emerging species of yeasts and molds” (2009).
In brackets after ≈: the same amount, converted by molar mass.

Key:
Type in all cases: functional
Pichia norvegensis = assay: Antimicrobial activity against Candida norvegensis by broth microdilution method
Method in brief: (§1)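 Clinical isolates from human patients, tested by broth microdilution using the AFST-EUCAST reference procedure for fermentative yeasts. The MIC was read per that reference method.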

Aspergillus = assay: Antimicrobial activity against Aspergillus spp. by broth microdilution method
Method in brief: (§2)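 Clinical mould isolates, tested by broth microdilution using the AFST-EUCAST reference method for filamentous fungi. For echinocandins, the endpoint was the minimum effective concentration: the lowest drug concentration giving aberrant hyphal growth, read with an inverted microscope.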

[Candida] zeylanoides = Antimicrobial activity against Candida zeylanoides by broth microdilution method; details: Dujonia zeylanoides; method in brief: as §1
Aspergillus fumigatus = assay: Antimicrobial activity against Aspergillus fumigatus by broth microdilution method; method in brief: as §2
Debaryomyces hansenii = assay: Antimicrobial activity against Candida famata by broth microdilution method; method in brief: as §1
Rhizomucor = assay: Antimicrobial activity against Rhizomucor spp.by broth microdilution method
Method in brief: (§3)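 Filamentous fungus clinical isolates tested by the AFST-EUCAST reference broth microdilution method for moulds. For echinocandins, the endpoint was the minimum effective concentration: the lowest drug concentration giving aberrant hyphal growth, read with an inverted microscope.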

Lomentospora prolificans = assay: Antimicrobial activity against Scedosporium prolificans by broth microdilution method; method in brief: as §3
Saccharomyces cerevisiae = assay: Antimicrobial activity against Saccharomyces cerevisiae by broth microdilution method
[1] = tested on: Cladophialophora bantiana; assay: Antimicrobial activity against Cladophialophora bantiana by broth microdilution method; method in brief: as §2
Candida metapsilosis = assay: Antimicrobial activity against Candida metapsilosis by broth microdilution method; details: Lodderomyces metapsilosis; method in brief: as §1
Aspergillus sydowii = assay: Antimicrobial activity against Aspergillus sydowii by broth microdilution method; method in brief: as §2
Trichosporon dermatis = assay: Antimicrobial activity against Trichosporon dermatis by broth microdilution method; details: Cutaneotrichosporon dermatis
Method in brief: (§4)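 Nonfermentative yeast clinical isolates (Rhodotorula, Trichosporon) tested by broth microdilution. The EUCAST yeast recommendations were followed strictly, with one minor modification to improve growth. MIC was read as the endpoint.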

[Candida] inconspicua = Antimicrobial activity against Candida inconspicua by broth microdilution method; details: Pichia inconspicua; method in brief: as §1
Cladosporium = assay: Antimicrobial activity against Cladosporium spp. by broth microdilution method; method in brief: as §2
Trichosporon jirovecii = assay: Antimicrobial activity against Trichosporon jirovecii by broth microdilution method; details: Cutaneotrichosporon jirovecii; method in brief: as §4
Trichoderma = assay: Antimicrobial activity against Trichoderma spp. by broth microdilution method; method in brief: as §3
Aspergillus sclerotiorum = assay: Antimicrobial activity against Aspergillus sclerotiorum by broth microdilution method; method in brief: as §2
Aspergillus versicolor = assay: Antimicrobial activity against Aspergillus versicolor by broth microdilution method; method in brief: as §2
Alternaria alternata = assay: Antimicrobial activity against Alternaria alternata by broth microdilution method; method in brief: as §2
Pichia kudriavzevii = assay: Antimicrobial activity against Candida krusei by broth microdilution method; method in brief: as §1
Candida albicans = assay: Antimicrobial activity against Candida albicans by broth microdilution method; method in brief: as §1
Geotrichum candidum = assay: Antimicrobial activity against Galactomyces geotrichum by broth microdilution method
[2] = Antimicrobial activity against Rhizopus microsporus by broth microdilution method; method in brief: as §3
Lichtheimia corymbifera = assay: Antimicrobial activity against Mycocladus corymbiferus by broth microdilution method; method in brief: as §3
Paecilomyces lilacinus = assay: Antimicrobial activity against Paecilomyces lilacinus by broth microdilution method; details: Purpureocillium lilacinum; method in brief: as §3
Nakaseomyces glabratus = assay: Antimicrobial activity against Candida glabrata by broth microdilution method; method in brief: as §1
Paecilomyces variotii = assay: Antimicrobial activity against Paecilomyces variotii by broth microdilution method; method in brief: as §3
Saksenaea vasiformis = assay: Antimicrobial activity against Saksenaea vasiformis by broth microdilution method; method in brief: as §3
Candida parapsilosis = assay: Antimicrobial activity against Candida parapsilosis by broth microdilution method; details: Lodderomyces parapsilosis; method in brief: as §1
Wickerhamomyces anomalus = assay: Antimicrobial activity against Candida pelliculosa by broth microdilution method; details: Hansenula anomala; method in brief: as §1
[3] = Antimicrobial activity against Hormographiella aspergillata by broth microdilution method; details: Coprinopsis cinerea; method in brief: as §3
Exophiala jeanselmei = assay: Antimicrobial activity against Exophiala jeanselmei by broth microdilution method
Trichosporon asahii = assay: Antimicrobial activity against Trichosporon asahii by broth microdilution method; method in brief: as §4
Yarrowia lipolytica = assay: Antimicrobial activity against Yarrowia lipolytica by broth microdilution method
Trichosporon = assay: Antimicrobial activity against Trichosporon spp. by broth microdilution method; method in brief: as §4
Magnusiomyces capitatus = assay: Antimicrobial activity against Dipodascus capitatus by broth microdilution method
Trichosporon ovoides = assay: Antimicrobial activity against Trichosporon ovoides by broth microdilution method; method in brief: as §4
Neurospora sitophila = assay: Antimicrobial activity against Chrysonilia sitophila by broth microdilution method; method in brief: as §2
Papiliotrema laurentii = assay: Antimicrobial activity against Cryptococcus laurentii by broth microdilution method
Method in brief: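 Clinical isolates of nonfermentative yeasts, tested by broth microdilution following EUCAST recommendations. The only change from that method was a minor modification to improve growth.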

Aspergillus niger = assay: Antimicrobial activity against Aspergillus niger by broth microdilution method; method in brief: as §2
Beauveria bassiana = assay: Antimicrobial activity against Beauveria bassiana by broth microdilution method; method in brief: as §2

Question: With CC[C@H](C)C[C@H](C)CCCCCCCCC(=O)N[C@H]1C[C@@H](O)[C@@H](NCCN)NC(=O)[C@@H]2[C@@H](O)CCN2C(=O)[C@H]([C@H](O)CCN)NC(=O)[C@H]([C@H](O)[C@@H](O)c2ccc(O)cc2)NC(=O)[C@@H]2C[C@@H](O)CN2C(=O)[C@H]([C@@H](C)O)NC1=O [CASPOFUNGIN] as the molecule, how does the MIC50 (Pichia norvegensis) read?
Answer: 0.06 µg/mL (≈ 0.0549 µM)

Question: What about the MIC90 (Pichia norvegensis) of the same molecule?
Answer: 0.5 µg/mL (≈ 0.457 µM)

Question: And the MIC50 (Aspergillus)?
Answer: 0.12 µg/mL (≈ 0.11 µM)

Question: What about the MIC90 (Aspergillus) of the same molecule?
Answer: 0.5 µg/mL (≈ 0.457 µM)

Question: What about the MIC50 ([Candida] zeylanoides) of the same molecule?
Answer: 0.06 µg/mL (≈ 0.0549 µM)

Question: And the MIC90 ([Candida] zeylanoides)?
Answer: 0.5 µg/mL (≈ 0.457 µM)

Question: What about the MIC50 (Aspergillus fumigatus) of the same molecule?
Answer: 0.25 µg/mL (≈ 0.229 µM)

Question: What about the MIC90 (Aspergillus fumigatus) of the same molecule?
Answer: 0.5 µg/mL (≈ 0.457 µM)

Question: What about the MIC50 (Debaryomyces hansenii) of the same molecule?
Answer: 0.06 µg/mL (≈ 0.0549 µM)

Question: What about the MIC90 (Debaryomyces hansenii) of the same molecule?
Answer: 0.5 µg/mL (≈ 0.457 µM)

Question: And the MIC50 (Rhizomucor)?
Answer: > 16 µg/mL

Question: And the MIC90 (Rhizomucor)?
Answer: > 16 µg/mL

Question: And the MIC50 (Lomentospora prolificans)?
Answer: 8 µg/mL (≈ 7.32 µM)

Question: And the MIC90 (Lomentospora prolificans)?
Answer: > 16 µg/mL

Question: And the MIC50 (Saccharomyces cerevisiae)?
Answer: 0.5 µg/mL (≈ 0.457 µM)

Question: What about the MIC90 (Saccharomyces cerevisiae) of the same molecule?
Answer: 1 µg/mL (≈ 0.915 µM)

Question: What about the MIC50 [1] of the same molecule?
Answer: 0.25 µg/mL (≈ 0.229 µM)

Question: And the MIC90 [1]?
Answer: 1 µg/mL (≈ 0.915 µM)

Question: And the MIC50 (Candida metapsilosis)?
Answer: 0.06 µg/mL (≈ 0.0549 µM)

Question: And the MIC90 (Candida metapsilosis)?
Answer: 0.5 µg/mL (≈ 0.457 µM)

Question: And the MIC50 (Aspergillus sydowii)?
Answer: 0.25 µg/mL (≈ 0.229 µM)

Question: And the MIC90 (Aspergillus sydowii)?
Answer: 1 µg/mL (≈ 0.915 µM)

Question: What about the MIC50 (Trichosporon dermatis) of the same molecule?
Answer: > 16 µg/mL

Question: What about the MIC90 (Trichosporon dermatis) of the same molecule?
Answer: > 16 µg/mL

Question: What about the MIC50 ([Candida] inconspicua) of the same molecule?
Answer: 0.06 µg/mL (≈ 0.0549 µM)

Question: What about the MIC90 ([Candida] inconspicua) of the same molecule?
Answer: 0.5 µg/mL (≈ 0.457 µM)

Question: And the MIC50 (Cladosporium)?
Answer: 0.25 µg/mL (≈ 0.229 µM)

Question: And the MIC90 (Cladosporium)?
Answer: 1 µg/mL (≈ 0.915 µM)

Question: What about the MIC50 (Trichosporon jirovecii) of the same molecule?
Answer: > 16 µg/mL

Question: And the MIC90 (Trichosporon jirovecii)?
Answer: > 16 µg/mL

Question: And the MIC50 (Trichoderma)?
Answer: > 16 µg/mL

Question: What about the MIC90 (Trichoderma) of the same molecule?
Answer: > 16 µg/mL

Question: What about the MIC50 (Aspergillus sclerotiorum) of the same molecule?
Answer: 0.12 µg/mL (≈ 0.11 µM)

Question: And the MIC90 (Aspergillus sclerotiorum)?
Answer: 0.5 µg/mL (≈ 0.457 µM)

Question: And the MIC50 (Aspergillus versicolor)?
Answer: 0.25 µg/mL (≈ 0.229 µM)

Question: And the MIC90 (Aspergillus versicolor)?
Answer: 2 µg/mL (≈ 1.83 µM)

Question: What about the MIC50 (Alternaria alternata) of the same molecule?
Answer: 4 µg/mL (≈ 3.66 µM)

Question: And the MIC90 (Alternaria alternata)?
Answer: > 16 µg/mL

Question: What about the MIC50 (Pichia kudriavzevii) of the same molecule?
Answer: 0.25 µg/mL (≈ 0.229 µM)

Question: What about the MIC90 (Pichia kudriavzevii) of the same molecule?
Answer: 0.5 µg/mL (≈ 0.457 µM)

Question: And the MIC50 (Candida albicans)?
Answer: 0.06 µg/mL (≈ 0.0549 µM)

Question: And the MIC90 (Candida albicans)?
Answer: 0.12 µg/mL (≈ 0.11 µM)

Question: What about the MIC50 (Geotrichum candidum) of the same molecule?
Answer: > 16 µg/mL

Question: And the MIC90 (Geotrichum candidum)?
Answer: > 16 µg/mL

Question: What about the MIC50 [2] of the same molecule?
Answer: > 16 µg/mL

Question: And the MIC90 [2]?
Answer: > 16 µg/mL

Question: And the MIC50 (Lichtheimia corymbifera)?
Answer: > 16 µg/mL

Question: And the MIC90 (Lichtheimia corymbifera)?
Answer: > 16 µg/mL

Question: And the MIC50 (Paecilomyces lilacinus)?
Answer: > 16 µg/mL

Question: What about the MIC90 (Paecilomyces lilacinus) of the same molecule?
Answer: > 16 µg/mL

Question: And the MIC50 (Nakaseomyces glabratus)?
Answer: 0.12 µg/mL (≈ 0.11 µM)

Question: What about the MIC90 (Nakaseomyces glabratus) of the same molecule?
Answer: 0.25 µg/mL (≈ 0.229 µM)

Question: And the MIC50 (Paecilomyces variotii)?
Answer: 0.5 µg/mL (≈ 0.457 µM)

Question: And the MIC90 (Paecilomyces variotii)?
Answer: 4 µg/mL (≈ 3.66 µM)

Question: What about the MIC50 (Saksenaea vasiformis) of the same molecule?
Answer: > 16 µg/mL

Question: What about the MIC90 (Saksenaea vasiformis) of the same molecule?
Answer: > 16 µg/mL

Question: And the MIC50 (Candida parapsilosis)?
Answer: 1 µg/mL (≈ 0.915 µM)

Question: What about the MIC90 (Candida parapsilosis) of the same molecule?
Answer: 1 µg/mL (≈ 0.915 µM)

Question: And the MIC50 (Wickerhamomyces anomalus)?
Answer: 0.06 µg/mL (≈ 0.0549 µM)

Question: And the MIC90 (Wickerhamomyces anomalus)?
Answer: 0.5 µg/mL (≈ 0.457 µM)

Question: What about the MIC50 [3] of the same molecule?
Answer: > 16 µg/mL

Question: And the MIC90 [3]?
Answer: > 16 µg/mL

Question: What about the MIC50 (Exophiala jeanselmei) of the same molecule?
Answer: 0.25 µg/mL (≈ 0.229 µM)

Question: And the MIC90 (Exophiala jeanselmei)?
Answer: 1 µg/mL (≈ 0.915 µM)

Question: What about the MIC50 (Trichosporon asahii) of the same molecule?
Answer: > 16 µg/mL

Question: What about the MIC90 (Trichosporon asahii) of the same molecule?
Answer: > 16 µg/mL

Question: And the MIC50 (Yarrowia lipolytica)?
Answer: 0.5 µg/mL (≈ 0.457 µM)

Question: What about the MIC90 (Yarrowia lipolytica) of the same molecule?
Answer: 1 µg/mL (≈ 0.915 µM)

Question: And the MIC50 (Trichosporon)?
Answer: > 16 µg/mL

Question: What about the MIC90 (Trichosporon) of the same molecule?
Answer: > 16 µg/mL

Question: What about the MIC50 (Magnusiomyces capitatus) of the same molecule?
Answer: > 16 µg/mL

Question: And the MIC90 (Magnusiomyces capitatus)?
Answer: > 16 µg/mL

Question: And the MIC50 (Trichosporon ovoides)?
Answer: > 16 µg/mL

Question: And the MIC90 (Trichosporon ovoides)?
Answer: > 16 µg/mL

Question: What about the MIC50 (Neurospora sitophila) of the same molecule?
Answer: > 16 µg/mL

Question: What about the MIC90 (Neurospora sitophila) of the same molecule?
Answer: > 16 µg/mL

Question: And the MIC50 (Papiliotrema laurentii)?
Answer: > 16 µg/mL

Question: What about the MIC90 (Papiliotrema laurentii) of the same molecule?
Answer: > 16 µg/mL

Question: And the MIC50 (Aspergillus niger)?
Answer: 0.25 µg/mL (≈ 0.229 µM)

Question: What about the MIC90 (Aspergillus niger) of the same molecule?
Answer: 0.5 µg/mL (≈ 0.457 µM)

Question: What about the MIC50 (Beauveria bassiana) of the same molecule?
Answer: > 16 µg/mL

Question: What about the MIC90 (Beauveria bassiana) of the same molecule?
Answer: > 16 µg/mL
